In ChEMBL document CHEMBL1781970, “Synthesis and antiproliferative evaluation of 23-hydroxybetulinic acid derivatives” (Eur J Med Chem, 2011) one finds IC50 data, which are given here for 24 compounds.

Common to all, as to type: functional, cell-based
In one experiment the test system is A-375. The experiment is described as follows: Antiproliferative activity against human A375 cells after 72 hrs by MTT assay. The conditions noted are these: A-375, 72 h. In outline: (§1)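 Cells grown in RPMI 1640 with 10% FBS and 1% penicillin-streptomycin at 37 °C, 5% CO2, then seeded overnight in 96-well plates. Test compounds were dissolved in DMSO (doxorubicin control in PBS) and given at various concentrations for 72 h at 37 °C. MTT (5 mg/mL in PBS) was added for 4 h and OD read at 570 nm. IC50 was taken from dose-response curves; mean ± SD, ≥3 independent experiments.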
On the technique in general: Tetrazolium assays rely on reduction of a dye to a coloured formazan, in cell work by metabolically active cells.

In a further experiment the test system is B16. The experiment is described as follows: Antiproliferative activity against mouse B16 cells after 72 hrs by MTT assay. To be noted: B16, 72 h. In outline:
as §1

Another experiment deals with HepG2. The experiment is described as follows: Antiproliferative activity against human HepG2 cells after 72 hrs by MTT assay. The conditions noted are these: HepG2, 72 h. The method in brief:
as §1

In a further experiment the test system is MCF7. Briefly: Antiproliferative activity against human MCF7 cells after 72 hrs by MTT assay. The conditions noted are these: MCF7, 72 h. In outline: as §1
For another experiment, the system named is HeLa. The experiment is described as follows: Antiproliferative activity against human HeLa cells after 72 hrs by MTT assay. In outline:
as §1

Usually IC50 stands for the concentration that gives 50% inhibition. Higher therefore signals weaker potency.

Molecules are shown by their SMILES.

For the compound `C=C(CO)[C@@H]1CC[C@]2(C(=O)OC(C)(C)C)CC[C@]3(C)[C@H](CC[C@@H]4[C@@]5(C)CC[C@H](OC(C)=O)[C@@](C)(COC(C)=O)[C@@H]5CC[C@]43C)[C@@H]12`, the half-inhibitory concentration (IC50) in the experiment with A-375 was determined as 34.7 µM; in the experiment on B16 it was 49.5 µM; in the experiment with HepG2 it was 15.8 µM; in the experiment with MCF7 it was 14.1 µM; with HeLa, 23.3 µM.
The matching figures for `C=C(C)[C@@H]1CC[C@]2(C(=O)N3CCC[C@H]3C(=O)N[C@@H](CCSC)C(=O)O)CC[C@]3(C)[C@H](CC[C@@H]4[C@@]5(C)CC[C@H](O)[C@@](C)(CO)[C@@H]5CC[C@]43C)[C@@H]12`: 66.5 µM, 76.5 µM, 91.7 µM, 41.3 µM and 81.1 µM.
`C=C(C)[C@@H]1CC[C@]2(C(=O)N[C@@H](CCSC)C(=O)N[C@@H](CCSC)C(=O)O)CC[C@]3(C)[C@H](CC[C@@H]4[C@@]5(C)CC[C@H](O)[C@@](C)(CO)[C@@H]5CC[C@]43C)[C@@H]12`: the IC50 in the experiment on A-375 was 89.3 µM; with B16, 65.1 µM; with HepG2, more than 100 µM; in the experiment on MCF7 it was 84.7 µM; with HeLa, more than 100 µM.
For the compound `C=C(C)[C@@H]1CC[C@]2(C(=O)NCC(=O)N[C@@H](Cc3c[nH]c4ccccc34)C(=O)O)CC[C@]3(C)[C@H](CC[C@@H]4[C@@]5(C)CC[C@H](O)[C@@](C)(CO)[C@@H]5CC[C@]43C)[C@@H]12`, the IC50 with A-375, in the experiment with B16, with HepG2, with MCF7 and in the experiment with HeLa was more than 100 µM each time.
With `C=C(C)[C@@H]1CC[C@]2(C(=O)N3CCOCC3)CC[C@]3(C)[C@H](CC[C@@H]4[C@@]5(C)CC[C@H](OC(C)=O)[C@@](C)(COC(C)=O)[C@@H]5CC[C@]43C)[C@@H]12`, the IC50 was 4.33 µM in the experiment with A-375; 18.5 µM with B16; 9.74 µM with HepG2; 26.4 µM in the experiment on MCF7; 7.47 µM with HeLa.
The matching figures for `C=CCN(CC=C)C(=O)[C@]12CC[C@@H](C(=C)C)[C@@H]1[C@H]1CC[C@@H]3[C@@]4(C)CC[C@H](OC(C)=O)[C@@](C)(COC(C)=O)[C@@H]4CC[C@@]3(C)[C@]1(C)CC2`: 19 µM, more than 100 µM, 8.41 µM, 47.1 µM and 9.84 µM.
Taken in the same sequence, the figures for `C=C(CO)[C@@H]1CC[C@]2(C(=O)OCCC(C)C)CC[C@]3(C)[C@H](CC[C@@H]4[C@@]5(C)CC[C@H](OC(C)=O)[C@@](C)(COC(C)=O)[C@@H]5CC[C@]43C)[C@@H]12` were 7.8 µM, 35.9 µM, 10.7 µM, 15.1 µM and 20.8 µM.
Taken in the same sequence, the figures for `C=C(CO)[C@@H]1CC[C@]2(C(=O)OC(C)C)CC[C@]3(C)[C@H](CC[C@@H]4[C@@]5(C)CC[C@H](OC(C)=O)[C@@](C)(COC(C)=O)[C@@H]5CC[C@]43C)[C@@H]12` were 21.5 µM, 23.7 µM, 10.7 µM, 17.2 µM and 19.5 µM.
On to `C=C(C)[C@@H]1CC[C@]2(C(=O)N[C@@H](CCSC)C(=O)N[C@@H](CCSC)C(=O)OC)CC[C@]3(C)[C@H](CC[C@@H]4[C@@]5(C)CC[C@H](O)[C@@](C)(CO)[C@@H]5CC[C@]43C)[C@@H]12`, for which the IC50 in the experiment on A-375 is 26.8 µM; in the experiment on B16, 20.4 µM; in the experiment on HepG2, 23.1 µM; with MCF7, 66.1 µM; in the experiment with HeLa, 44.4 µM.
Take `C=C(C)[C@@H]1CC[C@]2(C(=O)NCC(=O)N[C@@H](C)C(=O)OC)CC[C@]3(C)[C@H](CC[C@@H]4[C@@]5(C)CC[C@H](O)[C@@](C)(CO)[C@@H]5CC[C@]43C)[C@@H]12`: the IC50 in the experiment with A-375 was 5.01 µM; with B16 it was 11.3 µM; with HepG2, 12.1 µM; with MCF7 it was 8.95 µM; in the experiment with HeLa it was 8.27 µM.
On to `C=C(C)[C@@H]1CC[C@]2(C(=O)O)CC[C@]3(C)[C@H](CC[C@@H]4[C@@]5(C)CC[C@H](O)[C@@](C)(COC(=O)N6CCC(N7CCCCC7)CC6)[C@@H]5CC[C@]43C)[C@@H]12`, for which the IC50 with A-375 was 9.23 µM; in the experiment with B16, 7.25 µM; with HepG2, 18.5 µM; in the experiment on MCF7, 9.95 µM; in the experiment on HeLa it was 12.5 µM.
Consider `C=C(C)[C@@H]1CC[C@]2(C(=O)N3CCCCC3)CC[C@]3(C)[C@H](CC[C@@H]4[C@@]5(C)CC[C@H](OC(C)=O)[C@@](C)(COC(C)=O)[C@@H]5CC[C@]43C)[C@@H]12`, for which the IC50 in the experiment with A-375 is more than 100 µM; with B16 it was more than 100 µM; in the experiment on HepG2 it was 66.3 µM; with MCF7, more than 100 µM; with HeLa it was 69.2 µM.
For `C=C(C)[C@@H]1CC[C@]2(C(=O)N3CCOCC3)CC[C@]3(C)[C@H](CC[C@@H]4[C@@]5(C)CC[C@H](O)[C@@](C)(CO)[C@@H]5CC[C@]43C)[C@@H]12`, the concentration for half-maximal inhibition (IC50) in the experiment with A-375 amounted to 25.1 µM; in the experiment with B16, 42.7 µM; in the experiment on HepG2, 42 µM; in the experiment with MCF7, 19.8 µM; in the experiment on HeLa, 34.3 µM.
Taken in the same sequence, the figures for `C=C(C)[C@@H]1CC[C@]2(C(=O)N3CCNCC3)CC[C@]3(C)[C@H](CC[C@@H]4[C@@]5(C)CC[C@H](OC(C)=O)[C@@](C)(COC(C)=O)[C@@H]5CC[C@]43C)[C@@H]12` were 18.8 µM, 13.1 µM, 17.7 µM, 4.89 µM and 18.8 µM.
Taken in the same sequence, the figures for `C=C(C)[C@@H]1CC[C@]2(C(=O)OCCN3CCOCC3)CC[C@]3(C)[C@H](CC[C@@H]4[C@@]5(C)CC[C@H](O)[C@@](C)(CO)[C@@H]5CC[C@]43C)[C@@H]12` were 34.2 µM, 45.9 µM, 59.2 µM, 34.3 µM and more than 100 µM.
With `C=C(CO)[C@@H]1CC[C@]2(C(=O)OCC3CCCO3)CC[C@]3(C)[C@H](CC[C@@H]4[C@@]5(C)CC[C@H](O)[C@@](C)(CO)[C@@H]5CC[C@]43C)[C@@H]12` (some centres undefined), the half-maximal inhibitory concentration (IC50) with A-375 was determined as 70.4 µM; in the experiment with B16 it was 64.3 µM; in the experiment on HepG2 it was 81.2 µM; in the experiment on MCF7, 76.3 µM; in the experiment with HeLa, 79.4 µM.
As for `C=C(CO)[C@@H]1CC[C@]2(C(=O)N3CCCCC3)CC[C@]3(C)[C@H](CC[C@@H]4[C@@]5(C)CC[C@H](OC(C)=O)[C@@](C)(COC(C)=O)[C@@H]5CC[C@]43C)[C@@H]12`, the IC50 worked out at 53.7 µM in the experiment with A-375; 64.3 µM with B16; 11.3 µM with HepG2; 22.2 µM in the experiment on MCF7; 11 µM in the experiment on HeLa.
Turning to `COc1cccc2c1C(=O)c1c(O)c3c(c(O)c1C2=O)C[C@@](O)(C(=O)CO)C[C@@H]3O[C@H]1C[C@H](N)[C@H](O)[C@H](C)O1` [DOXORUBICIN], the half-inhibitory concentration (IC50) with A-375 was 0.13 µM; in the experiment on B16, 0.14 µM; with MCF7 it was 0.19 µM; with HeLa, 0.13 µM.
Regarding `C=C(C)[C@@H]1CC[C@]2(C(=O)OC/C=C/CO)CC[C@]3(C)[C@H](CC[C@@H]4[C@@]5(C)CC[C@H](O)[C@@](C)(CO)[C@@H]5CC[C@]43C)[C@@H]12`, the IC50 was found to be 55.7 µM in the experiment on A-375; 19.1 µM with B16; 38 µM in the experiment with HepG2; 36 µM with MCF7; 44.4 µM in the experiment on HeLa.
Taken in the same sequence, the figures for `C=CCN(CC=C)C(=O)[C@]12CC[C@@H](C(=C)C)[C@@H]1[C@H]1CC[C@@H]3[C@@]4(C)CC[C@H](O)[C@@](C)(CO)[C@@H]4CC[C@@]3(C)[C@]1(C)CC2` were 17.2 µM, 60.4 µM, 59.8 µM, 17.7 µM and 59 µM.
The matching figures for `C=C(C)[C@@H]1CC[C@]2(C(=O)N3CCC(N4CCCCC4)CC3)CC[C@]3(C)[C@H](CC[C@@H]4[C@@]5(C)CC[C@H](OC(C)=O)[C@@](C)(COC(C)=O)[C@@H]5CC[C@]43C)[C@@H]12`: 8.42 µM, 9.57 µM, 11.1 µM, 6.86 µM and 10.8 µM.
Taken in the same sequence, the figures for `C=C(C)[C@@H]1CC[C@]2(C(=O)NCCCCn3nnc(-c4ccccn4)n3)CC[C@]3(C)[C@H](CC[C@@H]4[C@@]5(C)CC[C@H](O)[C@@](C)(CO)[C@@H]5CC[C@]43C)[C@@H]12` were 30.6 µM, 66.9 µM, 48.3 µM, 17.7 µM and 46.3 µM.
`C=C(C)[C@@H]1CC[C@]2(C(=O)O)CC[C@]3(C)[C@H](CC[C@@H]4[C@@]5(C)CC[C@H](O)[C@@](C)(CO)[C@@H]5CC[C@]43C)[C@@H]12`: the IC50 is 42 µM with A-375; 18.7 µM with B16; 41.4 µM in the experiment on HepG2; 46.6 µM with MCF7; 46.2 µM in the experiment with HeLa.
As for `C=C(C)[C@@H]1CC[C@]2(C(=O)N3CCC[C@H]3C(=O)O)CC[C@]3(C)[C@H](CC[C@@H]4[C@@]5(C)CC[C@H](O)[C@@](C)(CO)[C@@H]5CC[C@]43C)[C@@H]12`, the 50% inhibitory concentration (IC50) in the experiment with A-375 is more than 100 µM; in the experiment on B16, 87.3 µM; in the experiment with HepG2, 72.2 µM; in the experiment on MCF7, more than 100 µM; in the experiment with HeLa it was 95.6 µM.
